From PubChem
Ecoli rRNA inh – inhibitors of bacterial rRNA selective over humanized ribosomes; 1.6% of 350,000 active; E. coli WT GFP vs humanized-ribosome RFP mutants, fluorescence, 24 h; active compounds read low; DMSO median 0, no signal -100; GFP signal change (wild-type ribosome), % (concentration not given with the values);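 active = significant combined selectivity score with lowered wild-type GFP, culture density cut under 30%, mutant RFP and density less affected; inactive = any of these conditions unmet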
PDI inh – blocks human protein disulfide isomerase activity. P07237. PDI insulin aggregation turbidity, A650, 90 min. inhibition, % at 10 µM. 0.052% of 350,000 active. AID 588391;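 active = mean inhibition across replicates of 30% or more, whatever share of single replicates reach that level; inconclusive = mean inhibition below 30% while every single replicate reaches 30%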
Env fusion inh – HIV envelope-mediated fusion inhibition; inhibition, % at 12.3 µM; HeLa-JRFL Env/CEM21 cell fusion, luciferase; 1.1% of 360,000 active;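 active = mean replicate inhibition score of at least 50 and every replicate individually at or above 50; inconclusive = only one of the two criteria met; inactive = mean below 50 and not all replicates reaching 50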;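 note: 0% = plate neutral controls and 100% = maraviroc near 300 nM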
FN deposition inh – fibronectin deposition inhibition. AH1F fibroblasts, Alexa488-fibronectin deposition fluorescence, overnight. inhibition, % at 12.6 µM. 0.086% of 350,000 active;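 active = mean inhibition across replicates of 30% or more, regardless of how many single replicates reach that level; inconclusive = mean under 30% yet at least half of replicates reach 30%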;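 note: positive control wells lacked labelled fibronectin entirely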
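Material: AH1F fibroblast monolayer depositing Alexa488-labelled fibronectin into matrix / Amount: 10000 AH1F cells per well / Signal: fluorescence 485/525 nm / Medium: DMEM, 2% serum / Compound: single dose, pinned / Incubation: 1 h cell adhesion before compound, then overnight fibronectin incubation / Reagent: Alexa488-FN, 24 nM final / Read-out: inhibition of fibronectin deposition signal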
ERp5 inh – blocks human ERp5 reductase activity on insulin. inhibition, % at 9.99 µM. 0.05% of 350,000 active. Q15084. ERp5 insulin aggregation, absorbance 650 nm, 90 min;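 active = mean replicate inhibition above about 25%, with every replicate also reaching it, limit read from the data, passing the limit was not always enough; inconclusive = only one of those two criteria met; inactive = neither criterion met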
Target sequence (Q15084 whole entry, looked up): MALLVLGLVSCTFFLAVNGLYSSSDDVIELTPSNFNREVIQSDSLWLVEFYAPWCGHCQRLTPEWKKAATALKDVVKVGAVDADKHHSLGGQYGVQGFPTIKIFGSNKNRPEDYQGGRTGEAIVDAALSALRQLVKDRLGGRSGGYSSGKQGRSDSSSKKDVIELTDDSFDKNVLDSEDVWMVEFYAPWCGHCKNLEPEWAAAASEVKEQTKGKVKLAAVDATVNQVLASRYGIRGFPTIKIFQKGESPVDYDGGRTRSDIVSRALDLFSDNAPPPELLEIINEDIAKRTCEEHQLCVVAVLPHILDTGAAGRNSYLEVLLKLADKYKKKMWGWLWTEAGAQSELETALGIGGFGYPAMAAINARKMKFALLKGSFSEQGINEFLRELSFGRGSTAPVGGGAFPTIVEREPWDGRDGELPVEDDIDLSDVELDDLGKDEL
PvdQ inh – P. aeruginosa PvdQ acylase inhibition. AID 488965. purified PvdQ acylase, fluorescence plate reader. inhibition, % at 10 µM. 0.063% of 340,000 active; in the data active = inhibition above about 30%, passing the limit was not always enough; inconclusive = no clear call, values can overlap the other calls;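 note: 0% = vehicle neutral wells and 100% = reference inhibitor wells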
AID977621 – growth inhibition of wild-type GFP E. coli, dose response, H69 mutant RFP, cherry-pick | AID 977621 | E. coli wild-type GFP strain growth, fluorescence, 24 h | activity change, negative = inhibition at 50 µM | 1,900 tested, under 10 active | shares compounds with Ecoli rRNA inh;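 active = Wild-type ribosome reporter drop at least double the humanized mutant ribosome reporter drop, growth loss under a set limit; inconclusive = no clear call, values can overlap the other calls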;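 note: wild-type GFP and H69 mutant RFP strains grown together 50/50 in each well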
AID977628 – growth of wild-type and h24-humanized E. coli strains – h24 mutant RFP vs wild-type GFP, cherry-pick, dose response | shares compounds with Ecoli rRNA inh | E. coli WT GFP strain growth, fluorescence, 24 h | activity change, negative = inhibition at 50 µM | 1,900 tested, under 10 active;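 active = compound lowering the normal-ribosome reporter at least twice as much as the humanized-ribosome reporter, growth loss under a set limit; inconclusive = no clear call, values can overlap the other calls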;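 note: wild-type GFP and h24 humanized RFP strains co-cultured 1 to 1 per well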
* marks the source's active call; other numbers are inactive results; ? = inconclusive; · = no result given; ! = not active in a repeat; [ ] = another dose, or the depositor's remark. The list is not random: actives were taken first. Their share in the collection is about 2.2%.

SMILES | Ecoli rRNA inh | PDI inh | Env fusion inh | FN deposition inh | ERp5 inh | PvdQ inh | AID977621 | AID977628
CCOc1ccccc1C(=O)NCC(=O)OCCCOC(=O)CNC(=O)c1ccccc1OCC | -9 | 2 | -7 | 1 | -6 | -1 | · | ·
CCC(=O)N1C[C@@H](C)[C@@H](OC)CN(C)C(=O)c2cc(NC(=O)Nc3cccc(F)c3)ccc2OC[C@@H]1C | -5 | · | -12[16.7 µM] | 7 | 3 | · | · | ·
OCCC1CN(Cc2cnc(-c3ccc(Cl)cc3)nc2)CCN1C1CCCCC1 (stereo unspecified) | -18* | 3 | 15 | 6 | -3 | 1 | -2.9 | -5.5
CC1(C(=O)Nc2ccc3c(c2)OCCO3)CCN1Cc1csc2ccccc12 (stereo unspecified) | -54 | 10 | 25 | 2 | 4 | · | · | ·
O=C(c1ccc2c3c(cccc13)CC2)N1CCN(c2ncccn2)CC1 | -28* | 2 | · | · | -2 | -3 | -12 | -6.3
CC(=O)N[C@H]1CC[C@@H](CC(=O)NCc2ccc(Cl)cc2)O[C@H]1CO | 2 | · | 15[16.7 µM] | · | 1 | · | · | ·
Cc1cccc(NC(=O)c2c(C)nn(-c3ccccc3)c2Cl)c1 | -35* | -2 | -13 | -3 | 0 | -11 | -11 | -22
Cc1cc(C(=O)Nc2cccc3c2O[C@H](CN(C)C(=O)Nc2cccc4ccccc24)[C@@H](C)CN([C@@H](C)CO)C3=O)n(C)n1 | 3 | · | 19[16.7 µM] | · | · | · | · | ·
CN(C)C(=O)C[C@H]1CC[C@@H]2[C@@H](COc3ccc(NC(=O)Nc4cccc(Cl)c4)cc3C(=O)N2C)O1 | -12 | · | · | 0 | 4 | · | · | ·
C[C@H]1CN([C@@H](C)CO)C(=O)CCCn2nncc2CO[C@@H]1CN(C)Cc1ccccc1C(F)(F)F | -18*! | 12 | 1 | -5 | 6 | · | -1.5 | ?
Cc1cccc(S(=O)(=O)N[C@H]2CC[C@H](CCn3cc(-c4ccccn4)nn3)O[C@@H]2CO)c1 | -2 | · | -36[16.7 µM] | -1 | -1 | · | · | ·
COc1ccc([C@@H]2C/C=C\C[C@H](c3ccc4c(c3)OCO4)NC(=O)CCC(=O)N2)c(OC)c1 | -6 | · | · | 2 | · | · | · | ·
CCC(C(=O)Nc1ccsc1C(=O)OC)c1ccccc1 (stereo unspecified) | -29* | 4 | 13 | -1 | 4 | -6 | -12 | -5.7
Cn1nc(C(F)(F)F)c2cc(C(=O)Nc3ccc(F)cc3)sc21 | 1 | 13 | -5 | -4 | 2 | -9 | · | ·
C[C@@H]1CN([C@@H](C)CO)S(=O)(=O)c2ccc(-c3ccc(F)cc3)cc2O[C@@H]1CN(C)C(=O)Nc1ccc(F)cc1 | -4 | · | -44[16.7 µM] | 4 | · | · | · | ·
Cc1ccc(NC(=O)C[n+]2cc(-c3ccccc3)n3c2CCC3)c(C)c1 | -21* | 0 | -14 | -3 | -7 | -12 | ? | ?
COC(=O)[C@]12C[C@H](CC(=O)N3CCOCC3)C(=O)N(CCC3=CCCCC3)C1=C[C@H](C(C)(C)C)O[C@@H]2C | 2 | · | ? | -2 | 3 | · | · | ·
CCNC(=S)N/N=C/c1cc(C)ccc1C | 3 | -2 | -18 | -3 | -4 | -5 | · | ·
Cc1ccc(C(=O)Nc2ccc3ncccc3c2)cc1 | -16* | 3 | -20 | 1 | -3 | -4 | · | -12
COc1cccc(C(=O)N2C[C@@H]3[C@H](c4ccccc42)[C@H](CO)N3Cc2ccccc2Cl)c1 | -33* | · | · | · | 6 | · | · | ?
C[C@@H]1CN([C@H](C)CO)C(=O)Cc2cc(NC(=O)Cc3ccccc3)ccc2O[C@@H]1CN(C)C(=O)Nc1cccc2ccccc12 | -2 | · | 1[16.7 µM] | · | · | · | · | ·
C[C@@H]1CN([C@H](C)CO)C(=O)c2cc(NC(=O)CCC(F)(F)F)ccc2O[C@@H](C)CCCCO[C@H]1CN(C)Cc1ccncc1 | 0 | · | -22[16.7 µM] | · | 6 | · | · | ·
O=C1NC(CCc2ccccc2)C(=O)N1Cc1cccc2ccccc12 (stereo unspecified) | -21* | 2 | 10 | 0 | 3 | 2 | -1.7 | ·
CCOC(=O)C1NN=C(C(=O)c2ccccc2)C1c1ccc(OC)cc1 (stereo unspecified) | -25* | 5 | 21 | 2 | -1 | -16 | -9 | -6.3
O=C(/C=C/c1ccccc1Cl)c1ccc(O)cc1 | -57 | ? | 1 | 13 | -1 | -10 | · | ·
SMILES | Ecoli rRNA inh | PDI inh | Env fusion inh | FN deposition inh | ERp5 inh | PvdQ inh | AID977621 | AID977628
CC1(C(=O)NS(=O)(=O)c2cccc(Cl)c2)CCN1C(=O)C1(c2ccc(Cl)cc2)CCC1 (stereo unspecified) | -16* | -1 | -41 | 0 | 5 | · | -15 | ·
COc1ccc(CC(=O)NC(C)c2ccc3ccccc3c2)cc1 (stereo unspecified) | -23* | 1 | 2 | 0 | 2 | 3 | · | ?
C/C=C/c1ccc([C@H]2[C@@H](CO)N(C(C)=O)C23CN(C(=O)NC2CCCC2)C3)cc1 | 0 | · | · | -8 | 6 | · | · | ·
C[C@@H]1CN([C@H](C)CO)S(=O)(=O)c2ccc(-c3cncnc3)cc2O[C@H]1CN(C)CC1CC1 | 2 | · | 3[16.7 µM] | · | 0 | · | · | ·
CCN1C(=O)C(CC(=O)Nc2ccc(F)cc2)N(CCCN2CCN(c3ccc(F)cc3)CC2)C1=S (stereo unspecified) | -53* | -3 | -7 | -11 | -2 | -13 | -4.8 | ?
CCCCNC(=O)CSc1nc(CCC)nc2ccccc12 | -3 | -5 | 11 | -1 | -2 | -11 | · | ·
Nc1[nH]c(C(=O)c2ccccc2)c(-c2ccc(Br)cc2)c1C(=O)c1cccs1 | -34* | · | -124 | -10 | -3 | · | ? | ·
COc1ccccc1C1CCN(C(=O)c2cccs2)CC1 | -25* | -5 | -2 | -1 | 2 | -5 | 2.2 | -11
O=C1C=C(Nc2ccc(O)cc2)CC(c2ccco2)C1 (stereo unspecified) | · | 8 | -223 | -1 | · | -7 | · | ·
O=C(CN1CCCCC1)n1c2ccccc2c2ccccc21 | -24* | 4 | -2 | -25 | -1 | 0 | -3 | -0.41
COc1ccc(CN2C[C@H](O)COC[C@H]3O[C@@H](CC(=O)NCCN4CCCC4)CC[C@@H]32)cc1 | 1 | · | 1[16.7 µM] | 7 | · | · | · | ·
C[C@H]1CN([C@@H](C)CO)C(=O)c2c(c3ccccc3n2C)-c2ccccc2CO[C@@H]1CN(C)C(=O)CCN(C)C | 2 | · | -10[16.7 µM] | -3 | 2 | · | · | ·
COCC(=O)N(C)C[C@H]1Oc2ncc(C#Cc3ccc(OC)cc3)cc2C(=O)N([C@H](C)CO)C[C@H]1C | -2 | · | 1[16.7 µM] | · | 3 | · | · | ·
C[C@@H]1CN([C@H](C)CO)C(=O)c2c(c3ccccc3n2C)-c2ccccc2CO[C@@H]1CN(C)C(=O)CCN(C)C | -19*! | · | -54 | 3 | 2 | · | · | -3.8
COc1cc[n+]([O-])cc1[N+](=O)[O-] | 1.2* | 6 | -4 | 0 | -7 | -20 | -14 | -6.7
CN1CCN(C(=O)C[C@H]2CC[C@H]3[C@@H](COC[C@H](O)CN3C(=O)Nc3ccc(Cl)cc3)O2)CC1 | -25* | · | · | -14 | 4 | · | · | ?
Cc1ccccc1NC(=O)c1ccccc1N(C)S(=O)(=O)c1ccccc1 | -19* | -8 | -9 | 1 | -4 | 2 | -21 | ?
COc1ccc(N(C)S(=O)(=O)c2cccc(C(=O)NC3CCCCC3C)c2)cc1 (stereo unspecified) | -27* | 5 | 18 | · | 0 | -15 | -6.9 | ·
